Data published in ChEMBL document CHEMBL5357066, “Development of Novel Membrane Disrupting Lipoguanidine Compounds Sensitizing Gram-Negative Bacteria to Antibiotics” (ACS Med Chem Lett, 2024).
Values after ≈ are worked out from the molar mass of the structure shown.

Each compound was assayed on Klebsiella pneumoniae (assay: Antibacterial activity against Klebsiella pneumoniae M6 assessed as bacterial growth inhibition incubated for overnight by microbroth dilution method).
For `CCCCCCCC/C=C\CCCCCCCCNC(=N)NCCCCN`, the MIC was 8 µg/mL (≈ 21 µM).

The compounds below were run on Pseudomonas aeruginosa (assay: Antibacterial activity against Pseudomonas aeruginosa NCTC 13437 assessed as bacterial growth inhibition incubated for overnight by microbroth dilution method).
Format: functional
Outline: (§1)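 Broth microdilution in Tryptic Soy Broth. DMSO stocks were diluted in TSB as 2-fold series. Overnight TSB cultures were back-diluted to OD 0.01 and mixed 1:1 with compound. Incubation was overnight at 37 °C. MIC was the lowest concentration without visible growth (<0.1 OD600). DMSO vehicle was checked at equivalent concentrations.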
`CCCCCCCC/C=C\CCCCCCCCNC(=N)NCCCCN` was tested, and the MIC was > 128 µg/mL.

Each compound was assayed on Acinetobacter baumannii (assay: Synergistic antibacterial activity against Acinetobacter baumannii ATCC 17978 assessed as rifampicin MIC at <=0.25 times MIC incubated for overnight by microbroth dilution checkerboard assay).
Format: functional
Outline: (§2)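 Checkerboard microdilution under MIC conditions (TSB, overnight, 37 °C). Two-fold series of each agent were combined on one plate before bacteria were added, and single-agent MICs were measured on the same plate. FIC = sum of combination MIC/alone MIC for each agent, taken from the most synergistic well. Three independent repeats, mean ± SD. ≤0.5 was taken as strong synergy and 0.5–<1 as weak.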
In the case of `CCCCCCCC/C=C\CCCCCCCCNC(=N)NCCCCN`, the MIC is reported as ≤ 0.125 µg/mL.

These compounds were tested on Pseudomonas aeruginosa (assay: Antibacterial activity against Pseudomonas aeruginosa PAO1 assessed as bacterial growth inhibition incubated for overnight by microbroth dilution method).
Format: functional
Outline: as §1
Work on `CCCCCCCC/C=C\CCCCCCCCNC(=N)NCCCCN` yielded an MIC of 128 µg/mL (≈ 336 µM).

What follows are compounds tested on Staphylococcus aureus (assay: Antibacterial activity against methicillin resistant Staphylococcus aureus USA 300 assessed as bacterial growth inhibition incubated for overnight by microbroth dilution method).
Format: functional
Outline: (§3)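 Microbroth dilution in Tryptic Soy Broth. DMSO stocks were diluted in TSB as 2-fold series. Overnight TSB cultures were back-diluted to OD 0.01 and mixed 1:1 with compound. Incubation was overnight at 37 °C. MIC is the lowest concentration with no visible growth (<0.1 OD600). DMSO at equivalent concentrations was checked.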
In the case of `CCCCCCCC/C=C\CCCCCCCCNC(=N)NCCCCN`, the MIC is reported as 2 µg/mL (≈ 5.25 µM).

These compounds were tested on Escherichia coli (assay: Antibacterial activity against Escherichia coli NCTC 12923 assessed as bacterial growth inhibition incubated for overnight by microbroth dilution method).
Format: functional
Outline: as §1
In the case of `CCCCCCCC/C=C\CCCCCCCCNC(=N)NCCCCN`, the MIC is reported as 8 µg/mL (≈ 21 µM).

The compounds below were run on Enterococcus faecalis (assay: Antibacterial activity against vancomycin resistant Enterococcus faecalis NCTC 12201 assessed as bacterial growth inhibition incubated for overnight by microbroth dilution method).
Format: functional
Outline: as §3
For `CCCCCCCC/C=C\CCCCCCCCNC(=N)NCCCCN`, the MIC was 4 µg/mL (≈ 10.5 µM).

Each compound was assayed on Pseudomonas aeruginosa (assay: Synergistic antibacterial activity against Pseudomonas aeruginosa PAO1 assessed as fold change in rifampicin MIC at <=0.25 times MIC incubated for overnight by microbroth dilution checkerboard assay relative to rifampicin alone).
Format: functional
Outline: (§4)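 Checkerboard microdilution in Tryptic Soy Broth, run like the MIC assay. Overnight TSB cultures were back-diluted to OD 0.01 and added 1:1 to the combined two-fold series of both agents, then incubated overnight at 37 °C. Growth/no-growth was called at <0.1 OD600. MICs alone were read on the same plates. FIC index came from the most synergistic well; three independent repeats, mean ± SD.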
In the case of `CCCCCCCC/C=C\CCCCCCCCNC(=N)NCCCCN`, the “fold change (FC)” value is reported as 0.

These compounds were tested on Acinetobacter baumannii (assay: Antibacterial activity against Acinetobacter baumannii AYE assessed as bacterial growth inhibition incubated for overnight by microbroth dilution method).
Format: functional
Outline: as §1
In the case of `CCCCCCCC/C=C\CCCCCCCCNC(=N)NCCCCN`, the MIC is reported as 16 µg/mL (≈ 42 µM).

Each compound was assayed on Klebsiella pneumoniae (assay: Synergistic antibacterial activity against Klebsiella pneumoniae NCTC 13368 assessed as rifampicin MIC at <=0.25 times MIC incubated for overnight by microbroth dilution checkerboard assay).
Format: functional
Outline: as §2
For `CCCCCCCC/C=C\CCCCCCCCNC(=N)NCCCCN`, the MIC was ≤ 0.125 µg/mL.

These compounds were tested on Klebsiella pneumoniae (assay: Synergistic antibacterial activity against […] Klebsiella pneumoniae M6 assessed as rifampicin MIC at <=0.25 times MIC incubated for overnight by microbroth dilution checkerboard assay).
Format: functional
Outline: (§5)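 Checkerboard run under the MIC conditions (TSB, overnight, 37 °C). Antibiotic and lipoguanidine 2-fold series were combined on one plate before bacteria were added. Growth/no-growth was scored as for the MIC (<0.1 OD600). Single-agent MICs were measured on the same plates. Three independent repeats were done.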
With `CCCCCCCC/C=C\CCCCCCCCNC(=N)NCCCCN` the MIC was 16 µg/mL.

Each compound was assayed on Staphylococcus aureus (assay: Antibacterial activity against methicillin resistant Staphylococcus aureus NCTC 13616 assessed as bacterial growth inhibition incubated for overnight by microbroth dilution method).
Format: functional
Outline: as §3
`CCCCCCCC/C=C\CCCCCCCCNC(=N)NCCCCN` showed an MIC of 4 µg/mL (≈ 10.5 µM).

The compounds below were run on Escherichia coli (assay: Synergistic antibacterial activity against Escherichia coli NCTC 12923 assessed as fold change in rifampicin MIC at <=0.25 times MIC incubated for overnight by microbroth dilution checkerboard assay relative to rifampicin alone).
Format: functional
Outline: as §2
In the case of `CCCCCCCC/C=C\CCCCCCCCNC(=N)NCCCCN`, the “fold change (FC)” value is reported as 0.

What follows are compounds tested on Acinetobacter baumannii (assay: Synergistic antibacterial activity against Acinetobacter baumannii AYE assessed as rifampicin MIC at <=0.25 times MIC incubated for overnight by microbroth dilution checkerboard assay).
Format: functional
Outline: as §2
`CCCCCCCC/C=C\CCCCCCCCNC(=N)NCCCCN` was tested, and the MIC was ≤ 0.125 µg/mL.

Each compound was assayed on Enterococcus faecium (assay: Antibacterial activity against vancomycin resistant Enterococcus faecium NCTC 12204 assessed as bacterial growth inhibition incubated for overnight by microbroth dilution method).
Format: functional
Outline: as §3
Compound `CCCCCCCC/C=C\CCCCCCCCNC(=N)NCCCCN` has an MIC of 4 µg/mL (≈ 10.5 µM).

The compounds below were run on Escherichia coli (assay: Synergistic antibacterial activity against Escherichia coli NCTC 12923 assessed as rifampicin MIC at <=0.25 times MIC incubated for overnight by microbroth dilution checkerboard assay).
Format: functional
Outline: as §2
`CCCCCCCC/C=C\CCCCCCCCNC(=N)NCCCCN` showed an MIC of 8 µg/mL.

Each compound was assayed on Acinetobacter baumannii (assay: Antibacterial activity against Acinetobacter baumannii ATCC 17978 assessed as bacterial growth inhibition incubated for overnight by microbroth dilution method).
Format: functional
Outline: as §1
`CCCCCCCC/C=C\CCCCCCCCNC(=N)NCCCCN` was tested, and the MIC was 8 µg/mL (≈ 21 µM).

These compounds were tested on Acinetobacter baumannii (assay: Synergistic antibacterial activity against Acinetobacter baumannii AYE assessed as bacterial growth inhibition incubated for overnight in presence of PBMN by microbroth dilution method relative to control).
Format: functional
Outline: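 Adapted broth microdilution in TSB. The test compound was in a 2-fold dilution series, with PMBN added at a fixed 30 µg/mL. Bacteria at OD 0.02 were added, and plates were incubated overnight at 37 °C. Growth/no growth was read as for the MIC (<0.1 OD600).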
With `CCCCCCCC/C=C\CCCCCCCCNC(=N)NCCCCN` the “inhibition (INH)” value was <20%.

Each compound was assayed on Staphylococcus aureus (assay: Antibacterial activity against methicillin sensitive Staphylococcus aureus 1199B assessed as bacterial growth inhibition incubated for overnight by microbroth dilution method).
Format: functional
Outline: as §3
Compound `CCCCCCCC/C=C\CCCCCCCCNC(=N)NCCCCN` has an MIC of 4 µg/mL (≈ 10.5 µM).

These compounds were tested on Staphylococcus aureus (assay: Antibacterial activity against methicillin sensitive Staphylococcus aureus ATCC 9144 assessed as bacterial growth inhibition incubated for overnight by microbroth dilution method).
Format: functional
Outline: as §3
Work on `CCCCCCCC/C=C\CCCCCCCCNC(=N)NCCCCN` yielded an MIC of 4 µg/mL (≈ 10.5 µM).

Each compound was assayed on Pseudomonas aeruginosa (assay: Synergistic antibacterial activity against Pseudomonas aeruginosa PAO1 assessed as rifampicin MIC at <=0.25 times MIC incubated for overnight by microbroth dilution checkerboard assay).
Format: functional
Outline: as §4
`CCCCCCCC/C=C\CCCCCCCCNC(=N)NCCCCN` was tested, and the MIC was 16 µg/mL.

These compounds were tested on Acinetobacter baumannii (assay: Synergistic antibacterial activity against Acinetobacter baumannii ATCC 17978 assessed as fold change in rifampicin MIC at <=0.25 times MIC incubated for overnight by microbroth dilution checkerboard assay relative to rifampicin alone).
Format: functional
Outline: as §2
In the case of `CCCCCCCC/C=C\CCCCCCCCNC(=N)NCCCCN`, the “fold change (FC)” value is reported as “>=4”.

These compounds were tested on Enterococcus faecalis (assay: Antibacterial activity against vancomycin sensitive Enterococcus faecalis NCTC 775 assessed as bacterial growth inhibition incubated for overnight by microbroth dilution method).
In the case of `CCCCCCCC/C=C\CCCCCCCCNC(=N)NCCCCN`, the MIC is reported as 4 µg/mL (≈ 10.5 µM).

The compounds below were run on Pseudomonas aeruginosa (assay: Synergistic antibacterial activity against Pseudomonas aeruginosa NCTC 13437 assessed as fold change in rifampicin MIC at <=0.25 times MIC incubated for overnight by microbroth dilution checkerboard assay relative to rifampicin alone).
Format: functional
Outline: as §4
In the case of `CCCCCCCC/C=C\CCCCCCCCNC(=N)NCCCCN`, the “fold change (FC)” value is reported as 0.

These compounds were tested on Klebsiella pneumoniae (assay: Synergistic antibacterial activity against Klebsiella pneumoniae NCTC 13368 assessed as fold change in rifampicin MIC at <=0.25 times MIC incubated for overnight by microbroth dilution checkerboard assay relative to rifampicin alone).
Format: functional
Outline: as §5
With `CCCCCCCC/C=C\CCCCCCCCNC(=N)NCCCCN` the “fold change (FC)” value was “>=4”.

Each compound was assayed on Acinetobacter baumannii (assay: Synergistic antibacterial activity against Acinetobacter baumannii AYE assessed as fold change in rifampicin MIC at <=0.25 times MIC incubated for overnight by microbroth dilution checkerboard assay relative to rifampicin alone).
Format: functional
Outline: as §2
In the case of `CCCCCCCC/C=C\CCCCCCCCNC(=N)NCCCCN`, the “fold change (FC)” value is reported as “>=4”.

The compounds below were run on Klebsiella pneumoniae (assay: Antibacterial activity against ESBL Klebsiella pneumoniae NCTC 13368 assessed as bacterial growth inhibition incubated for overnight by microbroth dilution method).
With `CCCCCCCC/C=C\CCCCCCCCNC(=N)NCCCCN` the MIC was 128 µg/mL (≈ 336 µM).

The compounds below were run on Pseudomonas aeruginosa (assay: Synergistic antibacterial activity against Pseudomonas aeruginosa NCTC 13437 assessed as rifampicin MIC at <=0.25 times MIC incubated for overnight by microbroth dilution checkerboard assay).
Format: functional
Outline: as §4
With `CCCCCCCC/C=C\CCCCCCCCNC(=N)NCCCCN` the MIC was 16 µg/mL.
